A short description of data set [1]: Solubility of the compound in phosphate buffer at pH 6.5 shaken for 2 hrs followed by overnight incubation. The class given is physicochemical. In outline: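 Lyophilisation solubility assay run in duplicate from 10 mM DMSO stock. DMSO evaporated and residue redissolved in 0.05 M phosphate, pH 6.5. Stirred 1 hr, shaken 2 hr, left overnight, then filtered. Filtrate and a 1/10 dilution analysed by HPLC-UV against a four-point calibration.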

The nature of data set [2]: Dose normalized AUC in cynomolgus monkey. The class given is ADME, Macaca fascicularis. The settings on record: in vivo.
Data set [3] is described as follows: AUC (0 to infinity) in Wister-Han rat at 3 mg/kg, po administered as single dose by LC/MS-MS analysis. The class given is ADME, organism-based. On the set-up: dose 3 mg/kg, route oral, time infinity. The settings on record: Wistar-Han, in vivo. The essentials: (§1)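 Male Wistar-Han rats, single dose. IV 1 mg/kg, compound at 0.5 mg/mL in NMP:saline 30/70 (v/v). Oral 3 mg/kg, 0.25 mg/mL in 2% Klucel with 0.1% Polysorbate 80. Three rats per time point. Heparinized blood taken at eight (iv) or seven (po) time points, plasma stored at -20 °C. Plasma levels by LC/MS-MS. Non-compartmental analysis.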

A short description of data set [4]: Intrinsic clearance in rat hepatocytes. The format is ADME, cell-based, Hepatocyte. As to conditions: read-out: CLH.
Data set [5] can be described thus: Oral bioavailability in cynomolgus monkey. The class given is ADME, organism-based, Macaca fascicularis. As to conditions: in vivo.
The nature of data set [6]: Oral bioavailability in Wister-Han rat at 3 mg/kg administered as single dose by LC/MS-MS analysis. The class given is ADME, organism-based. The settings on record: Wistar-Han, in vivo. The essentials:
as §1

Data set [7] in a line: Intrinsic clearance in cynomolgus monkey hepatocytes. As to conditions: read-out: CLH. The class given is ADME, cell-based, Macaca fascicularis, Hepatocyte.
Data set [8] is described as follows: Protein binding in rat plasma assessed as unbound fraction at 1 uM by micro-equilibrium dialysis based LC-MS/MS analysis. The format is ADME, cell-free. The essentials: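 Equilibrium dialysis of pooled rat or cynomolgus plasma against Soerensen buffer pH 7.4, 12–14 kDa cut-off membrane. Compounds tested in cassettes of 2–5 at 1 μM initial total concentration, with diazepam as control. Dialysis 5 hr at 37 °C under 5% CO₂. Unbound percentage by LC/MS-MS.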
For orientation: Equilibrium dialysis compares concentrations on both sides of a semipermeable membrane.

Data set [9] has as its system Cynomolgus monkey. Kind of data set: In vivo inhibition of CYP11B1 in cynomolgus monkey assessed as reduction in ACTH-induced cortisol at 0.01 to 1 mg/kg, po preincubated for 1 hr followed by ACTH challenge and measured after 60 mins by LC/MS-MS analysis. The format is ADME, organism-based, Macaca fascicularis. The essentials:
(§2)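 Cynomolgus monkeys preselected as Synacthen responders (at least 2-fold rise in aldosterone, cortisol and corticosterone). Two animals per group. Oral vehicle or compound at 0.01–10 mg/kg in hydroxyethylcellulose/polysorbate 80/paraben suspension (2 mL/kg) at T=0, then 14.5 µg/kg Synacthen i.m. at 1 hr. EDTA blood drawn from -5 min to 24 h. Plasma steroids measured by LC/MS-MS; data shown 60 min after challenge.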

The nature of data set [10]: Inhibition of cynomolgus monkey CYP11B2 expressed in human G401 cells using 1-deoxycorticosterone as substrate by HTRF assay. As to conditions: g-401. The format is cell-based, Macaca fascicularis. The essentials: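 Cells with endogenous FDXR/FDX and no detectable CYP11B activity, stably transfected (CMV promoter, neomycin selection, G-418 400 µg/mL) with CYP11B1 or CYP11B2 of the named species. Assayed in DMEM/F12 with 2.5% charcoal-treated FCS. Substrate 1 µM 11-deoxycorticosterone (B2) or 11-deoxycortisol (B1), 16 hr. Aldosterone or cortisol in supernatant measured by HTRF. IC50 from 4-parameter MMF fit; selectivity factor is the B1/B2 IC50 ratio.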
In general terms: TR-FRET usually uses a lanthanide donor and a delayed reading to cut background.

The test system of data set [11] is Cynomolgus monkey. Kind of data set: In vivo inhibition of CYP11B2 in cynomolgus monkey assessed as reduction in ACTH-induced 11-deoxycorticosterone at 0.01 to 10 mg/kg, po preincubated for 1 hr followed by ACTH challenge and measured after 60 mins by LC/MS-MS analysis. The format is functional, organism-based. As to conditions: Macaca fascicularis. The essentials:
as §2

Data set [12] can be described thus: Free plasma concentration in cynomolgus monkey at 1 mg/kg. The format is ADME, organism-based, Macaca fascicularis. The settings on record: in vivo. The essentials: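 Cynomolgus monkeys, 2 per group, given single oral doses of 0.01, 0.1, 1 or 10 mg/kg as a suspension in hydroxyethylcellulose/polysorbate 80/parabens vehicle, 2 mL/kg. Synacthen 14.5 µg/kg given i.m. at 1 hr. Plasma compound levels by LC/MS-MS. Average free exposure calculated from AUC0-7hr and corrected for plasma protein binding.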

pIC50: −log10 of the molar value. Values after ≈ are worked out from the molar mass of the structure shown. Active and inactive are the calls of the source.

This is an account of results in ChEMBL document CHEMBL4616681, “Discovery of 3-Pyridyl Isoindolin-1-one Derivatives as Potent, Selective, and Orally Active Aldosterone Synthase (CYP11B2) Inhibitors” (J Med Chem, 2020).

As a reminder, the solubility is the dissolved amount per volume that the medium holds. Usually AUC(0-inf) stands for the area under the concentration-time curve extrapolated to infinity. Broadly, the bioavailability is dose-corrected exposure relative to a reference, in per cent. By fraction unbound is commonly meant free concentration divided by total concentration. By pIC50 is commonly meant −log10 of the IC50, conventionally taken in molar units. On to `CCS(=O)(=O)N1CC(Oc2cncc(N3C(=O)c4ccc(Cl)cc4C3(C)C)c2)C1`, for which the solubility at 2 h in [1] came out at 78 µg/mL (≈ 179 µM). The AUC/dose in data set [2] is 1085 kg·ng·h/mL/mg. The same molecule came in with an area under the curve AUC(0-inf) in data set [3] of 6370 ng·h/mL. In addition, the CLint scaled was found to be 26.7 mL/min/kg in [4] and 7.2 mL/min/kg in [7]. The bioavailability in data set [5] amounted to 19%; in [6], 45%. In addition, the fraction unbound at 1 µM in [8] came to 0.052. Also, the Activity entry in data set [9] was “Non-Toxic”. Also, the pIC50 in data set [10] was 8.70. The inhibition result in [11] is “inactive”. In addition, in data set [12], the “Cp(f)” value was 10.3 ng/mL.
